Experimental data published in ChEMBL document CHEMBL3352028, “SAR studies on tetrahydroisoquinoline derivatives: the role of flexibility and bioisosterism to raise potency and selectivity toward P-glycoprotein” (J Med Chem, 2014).

Experiments:
[1] = target: Multidrug resistance-associated protein 1 (Homo sapiens, UniProt P33527); assay: Inhibition of MRP1 (unknown origin) over-expressed in MDCK cells assessed as calcein accumulation incubated for 30 mins prior to Calcein-AM addition measured after 30 mins by fluorescence assay; type: cell-based
How it was run: (§1)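 MDCK-MDR1 or MDCK-MRP1 cells at 50 000 cells/well, confluent overnight. Compounds in culture medium for 30 min at 37 °C, then Calcein-AM added (2.5 μM final) for a further 30 min. Washed three times with ice-cold PBS, fluorescence read at ex 485, em 535 nm. Percent increase over untreated basal level fitted against log dose to give EC50.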

[2] = Efflux ratio of apparent permeability from basolateral to apical side over apical to basolateral side in human Caco2 cells at 100 uM after 120 mins by UV-Vis spectrophotometry; type: ADME, cell-based; conditions: Caco-2
How it was run: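 Caco-2 cells seeded at 10 000 cells/well and grown 21 days, medium changed every 48 h for 6 days then daily; TEER checked before and after, generally >1000 Ω. Monolayers preincubated twice in HBSS (pH 7.4) 30 min at 37 °C. Drug at 100 μM in HBSS on apical or basolateral side, 120 min at 37 °C. Both sides sampled, drug quantified by UV-vis against a calibration curve. Papp computed from acceptor concentration, volume, membrane area (0.11 cm2) and time (7200 s). Ratio taken as B→A over A→B.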

[3] = target: ATP-dependent translocase ABCB1 (Homo sapiens, UniProt P08183); assay: Inhibition of MDR1 (unknown origin) over-expressed in MDCK cells assessed as calcein accumulation incubated for 30 mins prior to Calcein-AM addition measured after 30 mins by fluorescence assay; type: cell-based; how it was run: as §1
[4] = target: T1, Broad substrate specificity ATP-binding cassette transporter ABCG2 (Homo sapiens, UniProt Q9UNQ0); assay: Inhibition of BCRP (unknown origin) over-expressed in MDCK cells assessed as Hoechst 33342 accumulation incubated for 30 mins prior to Hoechst 33342 addition measured after 30 mins by fluorescence assay; type: cell-based; conditions: 0.5 h
T1 sequence (Q9UNQ0 whole entry): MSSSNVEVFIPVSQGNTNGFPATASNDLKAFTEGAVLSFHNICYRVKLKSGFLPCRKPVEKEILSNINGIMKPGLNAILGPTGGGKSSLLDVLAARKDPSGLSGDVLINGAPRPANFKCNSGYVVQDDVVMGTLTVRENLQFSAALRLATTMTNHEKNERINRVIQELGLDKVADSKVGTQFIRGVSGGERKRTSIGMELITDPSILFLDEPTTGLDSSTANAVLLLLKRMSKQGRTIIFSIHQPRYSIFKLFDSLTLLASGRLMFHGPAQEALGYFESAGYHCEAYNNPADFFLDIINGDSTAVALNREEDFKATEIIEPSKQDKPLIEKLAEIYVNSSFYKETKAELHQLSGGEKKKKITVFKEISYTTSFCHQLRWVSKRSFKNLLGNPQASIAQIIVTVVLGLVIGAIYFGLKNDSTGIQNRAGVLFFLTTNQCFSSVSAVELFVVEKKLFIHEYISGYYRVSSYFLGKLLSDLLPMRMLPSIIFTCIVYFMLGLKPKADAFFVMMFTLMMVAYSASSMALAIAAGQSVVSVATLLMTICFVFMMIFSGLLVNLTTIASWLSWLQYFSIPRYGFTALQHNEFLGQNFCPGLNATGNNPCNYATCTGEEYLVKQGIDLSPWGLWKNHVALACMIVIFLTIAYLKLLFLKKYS
How it was run: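 MDCK-BCRP cells at 30 000 cells/well, confluent overnight. Compounds in culture medium for 30 min at 37 °C, then Hoechst 33342 added (8 μM final) for 30 min. Cells fixed 20 min in 4% PFA protected from light, washed three times with ice-cold PBS, fluorescence read at ex 340/35, em 485/20 nm. Increase over untreated basal level fitted against log dose to give EC50.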

Multidrug resistance-associated protein 1, sequence (P33527 whole entry): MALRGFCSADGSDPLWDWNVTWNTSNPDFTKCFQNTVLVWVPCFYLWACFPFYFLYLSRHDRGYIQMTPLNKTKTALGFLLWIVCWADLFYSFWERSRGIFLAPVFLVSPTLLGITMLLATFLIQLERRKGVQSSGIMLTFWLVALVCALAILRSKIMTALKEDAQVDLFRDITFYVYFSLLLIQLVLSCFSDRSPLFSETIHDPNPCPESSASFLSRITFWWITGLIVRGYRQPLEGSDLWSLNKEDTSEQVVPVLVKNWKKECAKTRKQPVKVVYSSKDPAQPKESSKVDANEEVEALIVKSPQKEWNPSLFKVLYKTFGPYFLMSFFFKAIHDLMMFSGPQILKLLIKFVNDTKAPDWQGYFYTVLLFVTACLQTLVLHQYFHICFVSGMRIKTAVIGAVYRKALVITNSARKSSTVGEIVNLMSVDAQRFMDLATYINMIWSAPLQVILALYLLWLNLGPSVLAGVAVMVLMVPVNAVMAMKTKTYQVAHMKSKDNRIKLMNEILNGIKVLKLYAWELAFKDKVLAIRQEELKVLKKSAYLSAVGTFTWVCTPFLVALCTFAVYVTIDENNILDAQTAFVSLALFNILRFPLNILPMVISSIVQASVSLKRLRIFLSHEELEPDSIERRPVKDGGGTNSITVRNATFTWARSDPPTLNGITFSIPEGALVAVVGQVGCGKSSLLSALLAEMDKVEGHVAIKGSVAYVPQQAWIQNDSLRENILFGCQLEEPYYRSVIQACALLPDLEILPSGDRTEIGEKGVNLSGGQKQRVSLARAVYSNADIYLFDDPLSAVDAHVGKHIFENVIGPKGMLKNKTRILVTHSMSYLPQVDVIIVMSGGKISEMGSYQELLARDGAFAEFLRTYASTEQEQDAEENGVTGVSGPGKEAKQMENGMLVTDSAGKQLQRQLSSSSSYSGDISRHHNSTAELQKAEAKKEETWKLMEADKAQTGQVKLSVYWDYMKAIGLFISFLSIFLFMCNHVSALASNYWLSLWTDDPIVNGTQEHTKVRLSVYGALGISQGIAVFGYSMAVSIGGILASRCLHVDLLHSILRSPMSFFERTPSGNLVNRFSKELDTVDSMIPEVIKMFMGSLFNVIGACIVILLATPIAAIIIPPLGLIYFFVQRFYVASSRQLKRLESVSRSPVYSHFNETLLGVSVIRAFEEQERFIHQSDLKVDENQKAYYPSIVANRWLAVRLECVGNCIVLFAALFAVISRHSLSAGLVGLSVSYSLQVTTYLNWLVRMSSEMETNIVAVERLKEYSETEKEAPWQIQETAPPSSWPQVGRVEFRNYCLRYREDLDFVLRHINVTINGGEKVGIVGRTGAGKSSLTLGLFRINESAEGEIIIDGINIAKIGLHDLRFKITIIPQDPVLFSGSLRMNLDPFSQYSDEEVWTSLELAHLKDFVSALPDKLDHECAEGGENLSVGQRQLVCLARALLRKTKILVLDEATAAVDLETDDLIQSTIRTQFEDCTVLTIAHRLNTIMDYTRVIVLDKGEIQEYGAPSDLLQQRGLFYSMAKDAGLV
ATP-dependent translocase ABCB1, sequence (P08183 whole entry): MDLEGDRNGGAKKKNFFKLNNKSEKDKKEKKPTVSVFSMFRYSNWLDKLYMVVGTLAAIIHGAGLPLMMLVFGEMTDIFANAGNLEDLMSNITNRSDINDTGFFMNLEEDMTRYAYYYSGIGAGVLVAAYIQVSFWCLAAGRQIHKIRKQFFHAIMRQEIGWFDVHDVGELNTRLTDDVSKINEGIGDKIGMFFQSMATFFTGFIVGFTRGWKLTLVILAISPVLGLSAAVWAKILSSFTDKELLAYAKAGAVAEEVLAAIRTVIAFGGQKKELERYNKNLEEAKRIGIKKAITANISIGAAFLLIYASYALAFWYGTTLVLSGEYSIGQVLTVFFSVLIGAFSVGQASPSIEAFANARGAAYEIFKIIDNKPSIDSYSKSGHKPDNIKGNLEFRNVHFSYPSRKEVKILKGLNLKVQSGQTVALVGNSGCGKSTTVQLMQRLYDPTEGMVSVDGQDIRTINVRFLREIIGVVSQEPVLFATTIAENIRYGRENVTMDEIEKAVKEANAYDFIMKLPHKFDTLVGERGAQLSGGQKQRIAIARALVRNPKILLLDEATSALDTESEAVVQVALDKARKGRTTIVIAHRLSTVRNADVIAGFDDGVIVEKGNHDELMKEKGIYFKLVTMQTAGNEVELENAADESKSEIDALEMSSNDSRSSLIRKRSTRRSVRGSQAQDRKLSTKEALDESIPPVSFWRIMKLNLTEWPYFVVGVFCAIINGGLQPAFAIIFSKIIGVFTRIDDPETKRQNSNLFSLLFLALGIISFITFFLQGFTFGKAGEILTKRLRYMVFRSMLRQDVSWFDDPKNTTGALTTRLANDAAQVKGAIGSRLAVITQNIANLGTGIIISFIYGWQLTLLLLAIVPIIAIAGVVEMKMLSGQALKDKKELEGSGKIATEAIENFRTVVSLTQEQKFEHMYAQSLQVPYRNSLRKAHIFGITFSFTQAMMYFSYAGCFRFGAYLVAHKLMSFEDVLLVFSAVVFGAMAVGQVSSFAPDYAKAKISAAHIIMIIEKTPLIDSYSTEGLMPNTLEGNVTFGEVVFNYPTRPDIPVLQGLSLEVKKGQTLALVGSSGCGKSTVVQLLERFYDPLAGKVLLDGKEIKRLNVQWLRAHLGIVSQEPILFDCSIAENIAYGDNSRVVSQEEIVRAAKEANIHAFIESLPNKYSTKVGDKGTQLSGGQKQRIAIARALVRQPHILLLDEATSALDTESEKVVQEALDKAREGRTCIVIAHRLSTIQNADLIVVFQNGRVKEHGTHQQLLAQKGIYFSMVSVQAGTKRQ

Row | Structure (SMILES) | EC50 ([1]; mdck) | efflux ratio at 2 h, 100 µM [2] | EC50 ([3]; read-out: EC50) [nM] | inhibition (INH) [4] | EC50 ([1]; read-out: EC50) [µM] | EC50 ([3]; mdck)
1 | COc1cc2c(cc1OC)CN(CCCC1CCCc3c(OC)cccc31)CC2 (stereo not drawn) | Not Active | 4.4 | – | – | – | –
2 | COc1cc2c(cc1OC)CN(Cc1ccc(-c3ccc(O)cc3)cc1)CC2 | – | – | 9300 | – | – | –
3 | COc1ccc(-c2ccc(CN3CCc4cc(OC)c(OC)cc4C3)cc2)cc1 | Not Active | 4.4 | – | – | – | –
4 | COc1ccc(-c2ccc3c(c2)C=C(CC(=O)N2CCc4cc(OC)c(OC)cc4C2)CO3)cc1 | Not Active | 3.2 | 5800 | Not Active | – | –
5 | COc1ccc(-c2ccc(C(=O)N3CCc4cc(OC)c(OC)cc4C3)o2)cc1 | Not Active | 5.2 | 910 | Not Active | – | –
6 | COc1cc2c(cc1OC)CN(C(=O)c1ccc(-c3ccc(O)cc3)o1)CC2 | Not Active | 4.5 | 6400 | Not Active | – | –
7 | COc1ccc(-c2ccc(CN3CCc4cc(OC)c(OC)cc4C3)o2)cc1 | Not Active | 3.7 | 4300 | Not Active | – | –
8 | COc1cc2c(cc1OC)CN(Cc1ccc(-c3ccc(O)cc3)o1)CC2 | Not Active | 5.7 | 8100 | Not Active | – | –
9 | COc1ccc(-c2ccc(CC(=O)N3CCc4cc(OC)c(OC)cc4C3)cc2)cc1 | – | 3.9 | 800 | Not Active | 10 | –
10 | COc1ccc(-c2ccc(CCN3CCc4cc(OC)c(OC)cc4C3)cc2)cc1 | Not Active | 38 | 570 | Not Active | – | –
11 | COc1cc2c(cc1OC)CN(CCc1ccc(-c3ccc(F)cc3)cc1)CC2 | Not Active | 3.8 | 2000 | Not Active | – | –
12 | COc1cc2c(cc1OC)CN(Cc1ccc(-c3ccc(F)cc3)cc1)CC2 | Not Active | 3.8 | 4900 | Not Active | – | –
13 | COc1ccc(-c2ccc(OCCCN3CCc4cc(OC)c(OC)cc4C3)cc2)cc1 | Not Active | 7.9 | 1300 | Not Active | – | –
14 | COc1ccc(-c2ccc(OCCN3CCc4cc(OC)c(OC)cc4C3)cc2)cc1 | Not Active | 47 | 930 | Not Active | – | –
15 | COc1ccc(-c2ccc(NCCCN3CCc4cc(OC)c(OC)cc4C3)cc2)cc1 | Not Active | 2.2 | 1800 | Not Active | – | –
16 | COc1cc2c(cc1OC)CN(CCCCOc1ccc(-c3ccc(O)cc3)cc1)CC2 | Not Active | 1.5 | – | Not Active | – | Not Active
17 | COc1ccc(-c2ccc(OCCCCN3CCc4cc(OC)c(OC)cc4C3)cc2)cc1 | Not Active | 6.6 | 4 | Not Active | – | –
18 | COc1ccc(-c2ccc3c(c2)C=C(CCN2CCc4cc(OC)c(OC)cc4C2)CO3)cc1 | Not Active | 4.9 | 1200 | Not Active | – | –
19 | COc1cc2c(cc1OC)CN(CCc1ccccc1-c1cccc(O)c1)CC2 | Not Active | 3.2 | 230 | Not Active | – | –
20 | COc1cccc(-c2ccccc2CCN2CCc3cc(OC)c(OC)cc3C2)c1 | – | 4.1 | 69 | Not Active | 23 | –
